Laboratory results as given in ChEMBL document CHEMBL3272112, “Cycloalkanones. 8. Hypocholesterolemic activity of long-chain ketones related to pentadecanone” (J Med Chem, 1976).

Legend:
Rattus norvegicus [1] = experiment: Toxicity in Sprague-Dawley rat assessed as increase in body weight at 10 mg/kg/day measured on day 16 (reference value: 195 +/- 16%); format: organism-based; conditions: in vivo
Rattus norvegicus [2] = experiment: Toxicity in Sprague-Dawley rat assessed as effect on DNA level in liver at 10 mg/kg/day measured after 16 days (reference value: 100 +/- 2%); format: organism-based; conditions: in vivo, 384 h
Rattus norvegicus [3] = species on record: Rattus norvegicus; experiment: Disruption of rat liver cell membrane assessed as unlysed cells at 25 mg per gram of tissue measured at 15 mins (reference value: 91 +/- 6%); format: functional
Summary of the method: (§1)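 Rat liver 10% homogenate in 0.25 M sucrose + 0.001 M EDTA, pH 7.2, incubated at 37°C with Hanke's buffer pH 7.2 and drug suspended in 1% CMC (dose as mg drug per g wet liver); turbidity read as absorbance at 660 nm over 0–4 hr, falling absorbance taken as lysis; expressed as % unlysed cells; vehicle 1% CMC control.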

Rattus norvegicus [4] = species on record: Rattus norvegicus; experiment: Disruption of rat liver cell membrane assessed as unlysed cells at 5 mg per gram of tissue measured at 2 hrs (reference value: 77 +/- 8%); format: functional; summary of the method: as §1
Rattus norvegicus [5] = experiment: Toxicity in Sprague-Dawley rat assessed as atrophy of vesicular gland at 10 mg/kg/day administered for 16 days measured on day 16 post last dose; format: organism-based; conditions: in vivo, 384 h
Rattus norvegicus [6] = experiment: Toxicity in Sprague-Dawley rat assessed as effect on lipid level in liver at 10 mg/kg/day measured after 16 days (reference value: 100 +/- 13%); format: organism-based; conditions: in vivo, 384 h
Rattus norvegicus [7] = experiment: Toxicity in Sprague-Dawley rat assessed as increase in body weight at 5 mg/kg/day administered for 16 days measured on day 16 post last dose (reference value: 195 +/- 16%); format: organism-based; conditions: in vivo, 384 h
Rattus norvegicus [8] = experiment: Toxicity in Sprague-Dawley rat assessed as increase in body weight at 50 mg/kg/day administered for 16 days measured on day 16 post last dose (reference value: 195 +/- 16%); format: organism-based; conditions: in vivo, 384 h
Rattus norvegicus [9] = species on record: Rattus norvegicus; experiment: Disruption of rat liver cell membrane assessed as unlysed cells at 25 mg per gram of tissue measured at 30 mins (reference value: 93 +/- 7%); format: functional; summary of the method: as §1
Rattus norvegicus [10] = species on record: Rattus norvegicus; experiment: Disruption of rat liver cell membrane assessed as unlysed cells at 10 mg per gram of tissue measured at 30 mins (reference value: 93 +/- 7%); format: functional; summary of the method: as §1
Rattus norvegicus [11] = species on record: Rattus norvegicus; experiment: Disruption of rat liver cell membrane assessed as unlysed cells at 25 mg per gram of tissue measured at 4 hrs (reference value: 17 +/- 4%); format: functional; summary of the method: as §1
Rattus norvegicus [12] = experiment: Toxicity in Sprague-Dawley rat assessed as food intake at 20 mg/kg/day measured after 1 week (reference value: 20.9 +/- 4.9 g/day); format: organism-based; conditions: in vivo, 168 h
Rattus norvegicus [13] = experiment: Hypocholesterolemic activity in Sprague-Dawley rat assessed as serum cholesterol level at 10 mg/kg/day, po administered via intubation measured on day 4 by Liebermann-Burchard method relative to control; format: functional
Summary of the method: (§2)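 Male Sprague-Dawley rats given compound homogenized in 1% CMC once daily at 11:00 a.m. by oral intubation needle (0.2 cc), doses calculated on weekly body weights; tail-vein blood drawn 24 h after last dose; nonhemolyzed serum (30 μ) assayed by modified Liebermann-Burchard method; N = 8; % of control, mean ± SD; Student's t test.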

Rattus norvegicus [14] = experiment: Toxicity in Sprague-Dawley rat assessed as change in heart weight at 10 mg/kg/day administered for 16 days measured on day 16 post last dose relative to total body weight (reference value: 0.39 +/- 0.04%); format: organism-based; conditions: in vivo, 384 h
Rattus norvegicus [15] = experiment: Toxicity in Sprague-Dawley rat assessed as increase in body weight at 20 mg/kg/day administered for 16 days measured on day 16 post last dose (reference value: 195 +/- 16%); format: organism-based; conditions: in vivo, 384 h
[16] = Toxicity in CF1 mouse; format: organism-based; conditions: in vivo
Summary of the method: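 Male CF1 mice; acute lethality measured and LD50 calculated by the Litchfield and Wilcoxon method.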

Rattus norvegicus [17] = species on record: Rattus norvegicus; experiment: Disruption of rat liver cell membrane assessed as unlysed cells at 5 mg per gram of tissue measured at 15 mins (reference value: 91 +/- 6%); format: functional; summary of the method: as §1
Rattus norvegicus [18] = experiment: Hypocholesterolemic activity in Sprague-Dawley rat assessed as serum cholesterol level at 10 mg/kg/day, po administered via intubation measured on day 16 by Liebermann-Burchard method relative to control; format: functional; summary of the method: as §2
Rattus norvegicus [19] = experiment: Toxicity in Sprague-Dawley rat assessed as increase in testes weight at 10 mg/kg/day administered for 16 days measured on day 16 post last dose relative to total body weight (reference value: 1.09 +/- 0.01%); format: organism-based, Testis; conditions: in vivo, 384 h
Rattus norvegicus [20] = experiment: Toxicity in Sprague-Dawley rat assessed as increase in body weight at 10 mg/kg/day measured on day 10 (reference value: 160 +/- 13%); format: organism-based; conditions: in vivo
Rattus norvegicus [21] = species on record: Rattus norvegicus; experiment: Disruption of rat liver cell membrane assessed as unlysed cells at 10 mg per gram of tissue measured at 1 hr (reference value: 90 +/- 4%); format: functional; summary of the method: as §1
Rattus norvegicus [22] = experiment: Hypocholesterolemic activity in Sprague-Dawley rat assessed as serum cholesterol level at 1 mg/kg/day, po administered via intubation measured on day 10 by Liebermann-Burchard method relative to control; format: functional; summary of the method: as §2
Rattus norvegicus [23] = experiment: Toxicity in Sprague-Dawley rat assessed as increase in liver weight at 10 mg/kg/day administered for 16 days measured on day 16 post last dose relative to total body weight (reference value: 4.35 +/- 0.39%); format: organism-based; conditions: in vivo, 384 h
Rattus norvegicus [24] = experiment: Hypocholesterolemic activity in Sprague-Dawley rat assessed as serum cholesterol level at 5 mg/kg/day, po administered via intubation measured on day 4 by Liebermann-Burchard method relative to control; format: functional; summary of the method: as §2
Rattus norvegicus [25] = experiment: Toxicity in Sprague-Dawley rat assessed as food intake at 1 mg/kg/day measured after 2 weeks (reference value: 24.8 +/- 1.1 g/day); format: organism-based; conditions: in vivo, 336 h
Rattus norvegicus [26] = species on record: Rattus norvegicus; experiment: Disruption of rat liver cell membrane assessed as unlysed cells at 5 mg per gram of tissue measured at 4 hrs (reference value: 17 +/- 4%); format: functional; summary of the method: as §1
Rattus norvegicus [27] = experiment: Uterotrophic activity in ovariectomized weaned Sprague-Dawley rat assessed as uterine weight at 10 mg/kg/day measured after 3 days (reference value: 100 +/- 15%); format: ADME, organism-based, Uterus; conditions: in vivo, 72 h
Summary of the method: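 Weaned rats were ovariectomized and left untreated for 3 days. They were then dosed for 3 days with 17-ethinylestradiol 10 µg/kg/day or test compound 10 mg/kg/day, with 1% CMC as the vehicle control. Rats were then killed and the uterus removed, trimmed and weighed. Results are % of control uterine weight, mean ± SD; N = 7; Student's t test.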

Rattus norvegicus [28] = experiment: Toxicity in Sprague-Dawley rat assessed as effect on RNA level in liver at 10 mg/kg/day measured after 16 days (reference value: 100 +/- 6%); format: organism-based; conditions: in vivo, 384 h
Rattus norvegicus [29] = experiment: Toxicity in Sprague-Dawley rat assessed as effect on glycogen level in liver at 10 mg/kg/day measured after 16 days (reference value: 100 +/- 26%); format: organism-based; conditions: in vivo, 384 h
Rattus norvegicus [30] = species on record: Rattus norvegicus; experiment: Disruption of rat liver cell membrane assessed as unlysed cells at 5 mg per gram of tissue measured at 30 mins (reference value: 93 +/- 7%); format: functional; summary of the method: as §1
Rattus norvegicus [31] = species on record: Rattus norvegicus; experiment: Disruption of rat liver lysosomal membrane assessed as free acid phosphatase activity at 5 mg per gram of tissue measured after 1 hr (reference value: 100 +/- 16%); format: functional, tissue-based
Summary of the method: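 10% rat liver homogenate incubated with Hanke's buffer pH 7.2 and drug suspension in 1% CMC in a shaker at 37°C; aliquot removed after 1 hr and percent free (unbound) acid phosphatase activity determined as an index of lysosomal membrane rupture.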

## CCCCCCCCCCCCCCC(C)=O
Rattus norvegicus [1]
  Activity: 228%
Rattus norvegicus [2]
  Activity: 114%
Rattus norvegicus [3]
  Activity: 97%
Rattus norvegicus [4]
  Activity: 83%
Rattus norvegicus [5]
  Activity: Non-toxic
Rattus norvegicus [6]
  Activity: 101%
Rattus norvegicus [7]
  Activity: 244%
Rattus norvegicus [8]
  Activity: 226%
Rattus norvegicus [9]
  Activity: 96%
Rattus norvegicus [10]
  Activity: 95%
Rattus norvegicus [11]
  Activity: 18%
Rattus norvegicus [12]
  Activity: 21.4 g/day
Rattus norvegicus [13]
  Activity: 79%
Rattus norvegicus [14]
  Activity: 0.39%
Rattus norvegicus [15]
  Activity: 225%
[16]
  LD50: 1750 mg/kg
Rattus norvegicus [17]
  Activity: 95%
Rattus norvegicus [18]
  Activity: 58%
Rattus norvegicus [19]
  Activity: 1.13%
Rattus norvegicus [20]
  Activity: 145%
Rattus norvegicus [21]
  Activity: 92%
Rattus norvegicus [22]
  Activity: 80%
Rattus norvegicus [23]
  Activity: 4.39%
Rattus norvegicus [24]
  Activity: 74%
Rattus norvegicus [25]
  Activity: 26.6 g/day
Rattus norvegicus [26]
  Activity: 17%
Rattus norvegicus [27]
  Activity: 64%
Rattus norvegicus [28]
  Activity: 111%
Rattus norvegicus [29]
  Activity: 105%
Rattus norvegicus [30]
  Activity: 93%
Rattus norvegicus [31]
  Activity: 85%
